The results in this text go back to ChEMBL document CHEMBL2163332 (J Med Chem, 2012).

Series [1] addresses Delta-type opioid receptor (Mus musculus, UniProt P32300). The series can be described thus: Agonist activity at delta opioid receptor in Kunming mouse vas deferens assessed as inhibition of electrically-stimulated muscle contraction. The class given is functional, tissue-based.
Series [2] concerns the target T1, Mu-type opioid receptor (Homo sapiens, UniProt P35372). The series is described as follows: Displacement of [3H]DAMGO from FLAG-tagged mu opioid receptor expressed in HEK293 cells after 60 mins by liquid scintillation counter. The class given is cell-based. In general terms: Loss of bound radioactivity is the signal in a displacement assay; it reports binding, not function.

Series [3] deals with Delta-type opioid receptor (Homo sapiens, UniProt P41143). The series is described as follows: Displacement of [3H]DPDPE from Myc-tagged delta opioid receptor expressed in HEK293 cells after 60 mins by liquid scintillation counter. It is filed as cell-based.
Chain of Delta-type opioid receptor (Homo sapiens, UniProt P41143) (P41143 whole entry): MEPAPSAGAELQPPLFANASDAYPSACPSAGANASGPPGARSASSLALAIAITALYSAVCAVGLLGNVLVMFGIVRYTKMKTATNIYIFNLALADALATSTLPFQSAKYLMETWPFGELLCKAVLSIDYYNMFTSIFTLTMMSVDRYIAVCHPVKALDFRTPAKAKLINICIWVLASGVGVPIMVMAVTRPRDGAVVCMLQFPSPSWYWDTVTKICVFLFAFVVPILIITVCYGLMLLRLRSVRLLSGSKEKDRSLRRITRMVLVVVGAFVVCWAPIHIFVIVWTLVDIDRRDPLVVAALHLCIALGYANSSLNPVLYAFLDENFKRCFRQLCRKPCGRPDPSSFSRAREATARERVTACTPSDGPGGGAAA
Series [4] in a line: Selectivity ratio of Ki for Myc-tagged delta opioid receptor to Ki for FLAG-tagged mu opioid receptor.
Series [5] concerns the target Mu-type opioid receptor (Cavia porcellus, UniProt P97266). The series can be described thus: Agonist activity at mu opioid receptor in guinea pig ileum assessed as inhibition of electrically-stimulated muscle contraction. The class given is functional, tissue-based.
Series [6] concerns the target T1, Mu-type opioid receptor. The series is described as follows: Agonist activity at mu opioid receptor expressed in HEK293 cells assessed as inhibition of forskolin-induced cAMP accumulation after 30 mins by liquid scintillation counter. The class given is functional, cell-based. (In general: Cyclic AMP is a second messenger, typically raised through Gs and lowered through Gi signalling.)

Series [7] addresses Delta-type opioid receptor (Mus musculus) (UniProt P32300). The series can be described thus: Agonist activity at delta opioid receptor in Kunming mouse vas deferens assessed as inhibition of electrically-stimulated muscle contraction in presence of delta opioid receptor antagonist naltrindole. It is filed as functional, tissue-based.
For series [8], the target named is T1, Mu-type opioid receptor. The series is described as follows: Agonist activity at mu opioid receptor expressed in HEK293 cells assessed as inhibition of forskolin-induced cAMP accumulation after 30 mins by liquid scintillation counter relative to control. It is filed as functional, cell-based. The method in brief:
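MOR-expressing HEK293 cells seeded at 80% confluence the day before, washed with serum-free medium, preincubated 10 min at 37 °C with 1 mM IBMX, then peptide (5 × 10−11 to 5 × 10−5 M) with 50 μM forskolin added for 30 min at 37 °C. Lysis in 0.2 N HCl, neutralisation, cAMP measured by competition with [3H]cAMP for PKA (≥2 h, 4 °C) and charcoal separation; scintillation counting.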

Series [9] deals with Mus musculus. The series can be described thus: Antinociceptive activity in icv dosed Kunming mouse assessed as inhibition of heat-induced tail flick after 5 to 60 mins. It is filed as functional. In outline: (§1)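 Male Kunming mice (18−22 g), peptide or saline given icv; tail immersed in 50 ± 0.2 °C water and withdrawal latency recorded; only mice with baseline latency about 3−5 s used. Readings at 5, 10, 15, 20, 30, 40, 50 and 60 min post-injection; 10−15 mice per group. Naloxone 2 mg/kg ip 10 min before icv dosing for antagonism. ED50 with 95% confidence limits by graded dose−response.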

Series [10] has as its system Mus musculus. The series is described as follows: Antinociceptive activity in naloxone treated Kunming mouse assessed as inhibition of heat-induced tail flick at 20 nmol/kg, icv after 10 mins post naloxone treatment. The class given is functional, organism-based. The method in brief:
as §1

The subject of series [11] is Mus musculus. The series is described as follows: Antinociceptive activity in Kunming mouse assessed as inhibition of heat-induced tail flick at 0.67 to 20 nmol/kg, icv. The settings on record: TDE = time-dependent effect. The class given is functional, organism-based. In outline:
as §1

A short description of series [12]: Half life in mouse brain homogenates. It is filed as ADME, tissue-based. The note with it: brain homogenate. In outline: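 Peptide incubated at 37 °C in twice-washed 15% mouse brain membrane homogenate, final protein 2.1 mg/mL in 50 mM Tris, pH 7.4. Aliquots centrifuged 13000g, 15 min, 4 °C, filtered 0.22 μm and analysed by C18 RP-HPLC (acetonitrile/water, 0.05% TFA). Half-life from pseudo-first-order disappearance kinetics; at least three experiments.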

Active and inactive are the calls of the source. The rule behind the calls is not given here.

Chain of Mu-type opioid receptor (Cavia porcellus, UniProt P97266) (P97266 whole entry): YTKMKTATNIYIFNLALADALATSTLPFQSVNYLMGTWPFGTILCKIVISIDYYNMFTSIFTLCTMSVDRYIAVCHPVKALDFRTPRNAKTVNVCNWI
Chain of Delta-type opioid receptor (Mus musculus, UniProt P32300) (P32300 whole entry): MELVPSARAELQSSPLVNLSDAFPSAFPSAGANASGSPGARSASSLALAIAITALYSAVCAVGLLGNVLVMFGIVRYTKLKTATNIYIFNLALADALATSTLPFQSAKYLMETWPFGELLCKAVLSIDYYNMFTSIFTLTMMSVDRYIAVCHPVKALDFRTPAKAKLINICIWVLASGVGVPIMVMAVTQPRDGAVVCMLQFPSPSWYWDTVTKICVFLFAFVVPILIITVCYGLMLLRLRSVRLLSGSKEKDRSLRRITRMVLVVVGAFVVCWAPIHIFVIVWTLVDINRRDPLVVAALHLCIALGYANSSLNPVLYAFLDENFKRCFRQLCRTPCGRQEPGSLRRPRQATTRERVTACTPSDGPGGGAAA
Chain of Delta-type opioid receptor (Mus musculus) (P32300 whole entry): as above
T1 sequence (P35372 whole entry): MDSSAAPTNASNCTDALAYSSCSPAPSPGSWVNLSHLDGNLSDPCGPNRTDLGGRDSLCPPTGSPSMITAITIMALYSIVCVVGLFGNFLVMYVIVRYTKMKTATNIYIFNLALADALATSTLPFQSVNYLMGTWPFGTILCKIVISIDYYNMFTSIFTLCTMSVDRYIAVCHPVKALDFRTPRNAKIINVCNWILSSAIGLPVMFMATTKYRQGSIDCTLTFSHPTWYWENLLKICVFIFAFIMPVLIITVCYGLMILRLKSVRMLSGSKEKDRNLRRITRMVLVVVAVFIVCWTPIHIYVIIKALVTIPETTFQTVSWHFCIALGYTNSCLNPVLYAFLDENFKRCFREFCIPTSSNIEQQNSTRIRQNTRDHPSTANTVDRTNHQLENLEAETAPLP

Take `C=C(C(N)=O)[C@@H](NC(=O)[C@H](Cc1c[nH]c2ccccc12)NC(=O)[C@@H]1CCCN1C(=O)[C@@H](N)Cc1ccc(O)cc1)c1ccc2ccccc2c1`: the concentration for half-maximal inhibition (IC50) in [1] turned out to be 141 nM; on Mu-type opioid receptor [5], 18.2 nM. Besides, the Ki on Mu-type opioid receptor [2] stood at 27.4 nM; in [3] it was 84900 nM. Also, the Ratio Ki in series [4] is 3100. The EC50 at Mu-type opioid receptor [6] was 70.3 nM. The inhibition result on Mu-type opioid receptor [6] was “Dose-dependent effect”. Also, the inhibition entry in [7] is “inactive”. Also, the Emax on Mu-type opioid receptor [8] is 67.5%.

Regarding `C=C(C(=O)N[C@@H](Cc1ccccc1)C(N)=O)[C@@H](NC(=O)[C@@H]1CCCN1C(=O)[C@@H](N)Cc1ccc(O)cc1)c1ccccc1`, the IC50 in series [1] is above 10000 nM; at Mu-type opioid receptor [5] it was 20.9 nM. Besides, the Ki is 103 nM on Mu-type opioid receptor [2] and 59300 nM in [3]. Moreover, the Ratio Ki in series [4] was found to be 576. Also, the EC50 on Mu-type opioid receptor [6] amounted to 36.5 nM. The inhibition result at Mu-type opioid receptor [6] and with Mus musculus [9] was “Dose-dependent effect” in each case. The inhibition result in [7] was “inactive”. At Mu-type opioid receptor [8], the maximum response (Emax) was 70.8%.

As for `C=C(C(N)=O)[C@@H](NC(=O)C(=C)[C@@H](NC(=O)[C@@H]1CCCN1C(=O)[C@@H](N)Cc1ccc(O)cc1)c1ccccc1)c1ccccc1`, the IC50 in series [1] worked out at 166 nM; at Mu-type opioid receptor [5], 38.1 nM. In addition, the Ki at Mu-type opioid receptor [2] is 15.7 nM; in series [3], 11000 nM. For the same compound, the Ratio Ki in [4] amounted to 699. Also, the EC50 at Mu-type opioid receptor [6] worked out at 45.1 nM. The inhibition entry on Mu-type opioid receptor [6] and in the series on Mus musculus [9] was “Dose-dependent effect” each time. The inhibition result in series [7] is “inactive”. In addition, at Mu-type opioid receptor [8], the Emax turned out to be 60.3%.

With `C=C(C(N)=O)[C@@H](NC(=O)[C@H](Cc1c[nH]c2ccccc12)NC(=O)[C@@H]1CCCN1C(=O)[C@@H](N)Cc1ccc(O)cc1)c1ccc(Cl)cc1`, the IC50 in [1] was determined as 36.7 nM; on Mu-type opioid receptor [5], 15.3 nM. Moreover, the Ki amounted to 7.12 nM at Mu-type opioid receptor [2] and 10800 nM in series [3]. The Ratio Ki in series [4] turned out to be 1520. In addition, at Mu-type opioid receptor [6], the EC50 was 12 nM. In addition, the inhibition result at Mu-type opioid receptor [6] and in the series on Mus musculus [9] was “Dose-dependent effect” throughout. Moreover, the inhibition entry in series [7] is “inactive”. For the same compound, the Emax on Mu-type opioid receptor [8] was 85.6%.

Take `NC(=O)[C@H](Cc1ccccc1)NC(=O)[C@H](Cc1ccccc1)NC(=O)[C@@H]1CCCN1C(=O)[C@@H](N)Cc1ccc(O)cc1`: the inhibition result in series [7] was “inactive”. The Emax at Mu-type opioid receptor [8] was determined as 82.8%.

Take `C=C(C(N)=O)[C@@H](NC(=O)[C@H](Cc1c[nH]c2ccccc12)NC(=O)[C@@H]1CCCN1C(=O)[C@@H](N)Cc1ccc(O)cc1)c1ccccc1Cl`: the IC50 in series [1] was found to be 365 nM; on Mu-type opioid receptor [5], 16.6 nM. The Ki on Mu-type opioid receptor [2] is 5.48 nM; in series [3] it was 14900 nM. For the same compound, the Ratio Ki in series [4] was found to be 2720. Also, the EC50 at Mu-type opioid receptor [6] stood at 0.84 nM. Moreover, the inhibition result at Mu-type opioid receptor [6] is “Dose-dependent effect”. The inhibition result in series [7] was “inactive”. The Emax on Mu-type opioid receptor [8] came out at 82.6%.

Regarding `NC(=O)[C@H](Cc1ccccc1)NC(=O)[C@H](Cc1c[nH]c2ccccc12)NC(=O)[C@@H]1CCCN1C(=O)[C@@H](N)Cc1ccc(O)cc1`, in series [7], the inhibition result was “inactive”.

`C=C(C(N)=O)[C@@H](NC(=O)[C@H](Cc1c[nH]c2ccccc12)NC(=O)[C@@H]1CCCN1C(=O)[C@@H](N)Cc1ccc(O)cc1)c1ccc2c(c1)OCO2`: the IC50 amounted to 432 nM in series [1] and 14.3 nM on Mu-type opioid receptor [5]. Besides, the Ki worked out at 7.73 nM on Mu-type opioid receptor [2] and 18700 nM in [3]. The Ratio Ki in [4] worked out at 2420. Also, the EC50 at Mu-type opioid receptor [6] was 10.7 nM. In addition, the inhibition entry at Mu-type opioid receptor [6] is “Dose-dependent effect”. In addition, the inhibition entry in series [7] is “inactive”. For the same compound, at Mu-type opioid receptor [8], the Emax came out at 83.9%.

For `C=C(C(N)=O)[C@@H](NC(=O)[C@H](Cc1c[nH]c2ccccc12)NC(=O)[C@@H]1CCCN1C(=O)[C@@H](N)Cc1ccc(O)cc1)c1cccc(Cl)c1`, the inhibition entry (with Mus musculus [10]; in [7]) was “inactive” in each case. The IC50 is 69.4 nM in series [1] and 7.66 nM at Mu-type opioid receptor [5]. Also, the Ki turned out to be 3.49 nM on Mu-type opioid receptor [2] and 5820 nM in series [3]. Besides, the Ratio Ki in [4] was 1670. At Mu-type opioid receptor [6], the EC50 is 0.72 nM. Besides, the inhibition entry was “Dose-dependent effect” on Mu-type opioid receptor [6], “Dose-dependent effect” with Mus musculus [9] and “tde” in the series with Mus musculus [11]. The Emax on Mu-type opioid receptor [8] worked out at 92.5%. Also, the ED50 in the series with Mus musculus [9] (central) turned out to be 0.00928 µmol/kg. Besides, in series [12], the half-life was determined as 1.5 h.

As for `C=C(C(N)=O)[C@@H](NC(=O)[C@H](Cc1c[nH]c2ccccc12)NC(=O)[C@@H]1CCCN1C(=O)[C@@H](N)Cc1ccc(O)cc1)c1ccc(F)cc1`, the IC50 came out at 130 nM in series [1] and 31.5 nM on Mu-type opioid receptor [5]. Further, the inhibition constant (Ki) amounted to 13.7 nM on Mu-type opioid receptor [2] and 17000 nM in series [3]. Also, in series [4], the Ratio Ki was determined as 1240. The EC50 at Mu-type opioid receptor [6] is 7.35 nM. In addition, the inhibition result on Mu-type opioid receptor [6] and in the series on Mus musculus [9] was “Dose-dependent effect” each time. Besides, the inhibition result in series [7] was “inactive”. Further, the Emax at Mu-type opioid receptor [8] was 81.5%.

Consider `C=C(C(N)=O)[C@@H](NC(=O)[C@H](Cc1c[nH]c2ccccc12)NC(=O)[C@@H]1CCCN1C(=O)[C@@H](N)Cc1ccc(O)cc1)c1cccc2ccccc12`, for which the values for the IC50 (in series [1]; on Mu-type opioid receptor [5]) were 84.4 nM and 33.9 nM, respectively. Moreover, the Ki at Mu-type opioid receptor [2] amounted to 26 nM; in series [3], 84700 nM. For the same compound, in series [4], the Ratio Ki was determined as 3260. Also, at Mu-type opioid receptor [6], the EC50 worked out at 72.3 nM. On Mu-type opioid receptor [6], the inhibition entry is “Dose-dependent effect”. Besides, the inhibition result in series [7] is “inactive”. Besides, on Mu-type opioid receptor [8], the Emax was found to be 71%.

In the case of `C=C(C(N)=O)[C@@H](NC(=O)[C@H](Cc1c[nH]c2ccccc12)NC(=O)[C@@H]1CCCN1C(=O)[C@@H](N)Cc1ccc(O)cc1)c1ccc(OC)cc1`, the results for the IC50 (in series [1]; at Mu-type opioid receptor [5]) were 299 nM and 84.2 nM, respectively. The Ki on Mu-type opioid receptor [2] amounted to 4.83 nM; in series [3], 10200 nM. Also, in series [4], the Ratio Ki is 2110. For the same compound, the EC50 on Mu-type opioid receptor [6] worked out at 10.9 nM. In addition, on Mu-type opioid receptor [6], the inhibition entry was “Dose-dependent effect”. The inhibition entry in series [7] is “inactive”. On Mu-type opioid receptor [8], the Emax stood at 85.6%.

What is called IC50 is the concentration that inhibits the measured activity by half. For orientation: Ki means a dissociation constant, usually derived from enzyme kinetics or from competition with a known ligand. As a reminder, the EC50 is the concentration that produces a half-maximal response. As a reminder, the Emax is the maximal effect, on the per cent scale that the assay sets. A word on the ED50: it is the dose that gives a 50% effect, or the effect in half of the subjects. A word on the half-life: it is the time in which the quantity being followed falls by half.
